Reference: ChEMBL document CHEMBL2384937, “Design, synthesis and biological evaluation of novel pyrimidine, 3-cyanopyridine and m-amino-N-phenylbenzamide based monocyclic EGFR tyrosine kinase inhibitors” (Bioorg Med Chem, 2013)

How the values were obtained:
A549 = experiment: Cytotoxicity against human A549 cells after 2 days by sulforhodamine B assay; type: functional, cell-based; details: A549, 48 h
Method in brief: (§1)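 Cells plated at 5 × 10⁴/mL in RPMI-1640 with 5% fetal bovine serum; next day dosed at 0.5, 5, 50, 500 and 5000 ng/mL and cultured 2 days. Survival read by sulforhodamine B staining; IC50 taken from growth curves. Standard deviations below 30%.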

HL-60 = experiment: Cytotoxicity against human HL60 cells after 2 days by sulforhodamine B assay; type: functional, cell-based; details: HL-60, 48 h; method in brief: as §1
[1] = molecular target: Epidermal growth factor receptor (Homo sapiens, UniProt P00533); experiment: Inhibition of recombinant EGFR (unknown origin) after 10 mins by DELFIA/time-resolved fluorometry
[2] = molecular target: Receptor tyrosine-protein kinase erbB-2 (Homo sapiens, UniProt P04626); experiment: Inhibition of recombinant ErbB-2 (unknown origin) after 10 mins by DELFIA/time-resolved fluorometry
Method in brief: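 Compound in DMSO, diluted in 25 mM HEPES pH 7.4, preincubated 10 min at room temperature with 12.5 ng recombinant ErbB-2. Reaction buffer with 20 mM HEPES, 2 mM MnCl₂, Na₃VO₄ and 1 mM DTT; 0.1 mM ATP–50 mM MgCl₂ added for 1 h. After washes, europium-labeled anti-phosphotyrosine antibody (400 ng) 1 h; enhancement solution, time-resolved fluorescence ex 340/em 615 nm. IC50 from percent-inhibition curves.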

Chain of Receptor tyrosine-protein kinase erbB-2 (P04626 whole entry): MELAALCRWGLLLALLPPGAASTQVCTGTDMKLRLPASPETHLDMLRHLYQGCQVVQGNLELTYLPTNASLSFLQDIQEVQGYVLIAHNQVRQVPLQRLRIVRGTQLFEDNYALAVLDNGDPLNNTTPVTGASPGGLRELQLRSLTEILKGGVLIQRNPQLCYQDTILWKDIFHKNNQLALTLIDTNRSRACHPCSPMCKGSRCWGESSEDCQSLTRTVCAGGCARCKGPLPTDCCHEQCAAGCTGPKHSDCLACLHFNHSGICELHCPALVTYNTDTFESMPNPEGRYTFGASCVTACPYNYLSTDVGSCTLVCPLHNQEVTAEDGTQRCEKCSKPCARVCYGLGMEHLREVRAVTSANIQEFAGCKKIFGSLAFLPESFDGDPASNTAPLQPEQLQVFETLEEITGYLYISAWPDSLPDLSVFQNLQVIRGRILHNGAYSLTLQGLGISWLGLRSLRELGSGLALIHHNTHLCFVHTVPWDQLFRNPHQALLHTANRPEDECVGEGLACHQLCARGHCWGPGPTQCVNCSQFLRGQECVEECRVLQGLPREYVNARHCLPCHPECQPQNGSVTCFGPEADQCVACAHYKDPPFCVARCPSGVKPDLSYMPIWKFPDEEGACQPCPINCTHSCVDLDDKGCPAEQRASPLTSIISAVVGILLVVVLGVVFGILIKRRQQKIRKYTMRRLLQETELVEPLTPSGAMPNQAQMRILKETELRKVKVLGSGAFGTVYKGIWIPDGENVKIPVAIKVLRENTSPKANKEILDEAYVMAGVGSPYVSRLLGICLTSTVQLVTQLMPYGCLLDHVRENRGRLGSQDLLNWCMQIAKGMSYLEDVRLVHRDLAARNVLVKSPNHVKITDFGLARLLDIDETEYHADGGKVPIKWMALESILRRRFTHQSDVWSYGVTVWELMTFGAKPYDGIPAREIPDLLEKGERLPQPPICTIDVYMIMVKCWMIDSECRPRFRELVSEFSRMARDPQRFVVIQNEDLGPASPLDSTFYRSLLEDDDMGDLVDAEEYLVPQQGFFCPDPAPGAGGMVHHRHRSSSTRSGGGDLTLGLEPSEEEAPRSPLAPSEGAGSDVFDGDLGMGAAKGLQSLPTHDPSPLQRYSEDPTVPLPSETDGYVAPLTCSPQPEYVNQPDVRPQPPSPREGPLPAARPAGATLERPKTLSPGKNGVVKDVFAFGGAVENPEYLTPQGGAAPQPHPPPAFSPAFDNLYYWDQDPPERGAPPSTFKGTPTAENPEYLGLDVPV
Chain of Epidermal growth factor receptor (P00533 whole entry): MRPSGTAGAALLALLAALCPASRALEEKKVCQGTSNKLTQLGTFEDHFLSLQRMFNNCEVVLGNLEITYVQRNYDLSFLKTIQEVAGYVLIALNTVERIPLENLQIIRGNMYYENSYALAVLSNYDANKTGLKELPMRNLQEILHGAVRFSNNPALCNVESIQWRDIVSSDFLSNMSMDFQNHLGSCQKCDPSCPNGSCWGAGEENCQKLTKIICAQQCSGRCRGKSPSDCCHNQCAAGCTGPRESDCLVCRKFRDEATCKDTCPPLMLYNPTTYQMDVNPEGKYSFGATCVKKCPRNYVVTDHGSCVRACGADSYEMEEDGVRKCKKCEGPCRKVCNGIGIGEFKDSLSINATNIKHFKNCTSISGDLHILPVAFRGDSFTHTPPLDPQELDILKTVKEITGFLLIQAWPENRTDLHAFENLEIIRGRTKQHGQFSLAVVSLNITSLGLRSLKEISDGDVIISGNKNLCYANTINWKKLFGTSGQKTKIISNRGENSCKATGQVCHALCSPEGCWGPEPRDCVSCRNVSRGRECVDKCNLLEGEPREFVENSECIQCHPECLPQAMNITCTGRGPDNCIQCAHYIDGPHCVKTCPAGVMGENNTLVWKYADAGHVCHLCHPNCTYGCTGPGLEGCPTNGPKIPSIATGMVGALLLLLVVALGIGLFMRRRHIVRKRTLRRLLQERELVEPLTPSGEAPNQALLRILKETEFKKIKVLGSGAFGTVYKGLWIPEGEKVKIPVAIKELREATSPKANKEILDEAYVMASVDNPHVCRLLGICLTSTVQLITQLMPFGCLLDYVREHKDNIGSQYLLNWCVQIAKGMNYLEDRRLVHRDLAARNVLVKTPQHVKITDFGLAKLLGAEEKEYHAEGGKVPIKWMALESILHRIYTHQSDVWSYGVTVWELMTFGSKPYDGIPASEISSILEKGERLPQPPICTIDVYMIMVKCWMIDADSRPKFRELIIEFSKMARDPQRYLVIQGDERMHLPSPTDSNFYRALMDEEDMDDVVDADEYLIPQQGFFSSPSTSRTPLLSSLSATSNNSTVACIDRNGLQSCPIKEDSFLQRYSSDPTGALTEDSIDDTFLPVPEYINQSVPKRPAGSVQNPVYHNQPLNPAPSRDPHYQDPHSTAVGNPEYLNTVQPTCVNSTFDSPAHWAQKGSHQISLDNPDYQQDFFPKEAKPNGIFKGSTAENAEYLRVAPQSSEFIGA

| Compound | IC50 [1] | IC50 [2] | IC50 (A549) | IC50 (HL-60) |
| --- | --- | --- | --- | --- |
| CN(C)C/C=C/C(=O)Nc1ccc(-c2cncc(C#N)c2Nc2ccc(OCc3ccccn3)c(Cl)c2)cc1 | > 5 µM |  | > 10 µM | > 10 µM |
| Cc1ccc(NC(=O)c2ccc(CN3CCN(C)CC3)cc2)cc1C(=O)Nc1nccc(-c2cccc(F)c2)n1 | 6 µM |  | > 10 µM |  |
| CCOc1cc([N+](=O)[O-])c(C(=O)Nc2ccc(F)c(Cl)c2)cc1NC(=O)c1ccc(CN2CCN(C)CC2)cc1 | 5 µM |  | 6 µM | 5.5 µM |
| CC(=O)c1ccc(Nc2c(C#N)cncc2-c2ccc(NC(=O)c3ccc(CN4CCN(C)CC4)cc3)cc2)cc1 | > 5 µM |  | > 10 µM | 5 µM |
| CCOc1cc([N+](=O)[O-])c(C(=O)Nc2ccc(OCc3cccc(F)c3)c(Cl)c2)cc1NC(=O)/C=C/CN(C)C | 2 µM |  | 3.5 µM | 4 µM |
| CN1CCN(Cc2ccc(C(=O)Nc3ccc(-c4cncc(C#N)c4Nc4ccc(OCc5cccc(F)c5)c(Cl)c4)cc3)cc2)CC1 | 2.5 µM |  | 6 µM | 1.8 µM |
| Cc1ncnc(Oc2ccc(OCc3ccccn3)c(Cl)c2)c1C#Cc1ccc(CNCCS(C)(=O)=O)o1 | > 5 µM |  |  |  |
| Cc1ncc(C#N)c(Nc2ccc(OCc3ccccn3)c(Cl)c2)c1/C=C/c1cccc(NC(=O)/C=C/CN(C)C)c1 | > 5 µM | > 10 µM |  |  |
| CCOc1ccc(C(=O)Nc2nccc(-c3cccnc3)n2)cc1NC(=O)c1ccc(CN2CCN(C)CC2)cc1 |  |  | > 10 µM | > 10 µM |
| CCOc1ccc(C(=O)Nc2ccc(OCc3ccccn3)c(Cl)c2)cc1NC(=O)c1ccc(CN2CCN(C)CC2)cc1 | 3.5 µM |  | 6 µM | > 10 µM |
| CCOc1cc([N+](=O)[O-])c(C(=O)Nc2ccc(F)c(Cl)c2)cc1NC(=O)/C=C/CN(C)C | 6 µM |  | > 10 µM | 6 µM |
| CN1CCN(Cc2ccc(C(=O)Nc3ccc(-c4cncc(C#N)c4Nc4ccc(OCc5ccccn5)c(Cl)c4)cc3)cc2)CC1 | 2.3 µM |  | > 10 µM | 6 µM |
| Cc1ccc(NC(=O)/C=C/CN(C)C)cc1C(=O)Nc1nccc(-c2cccnc2)n1 | 5 µM |  | > 10 µM |  |
| CC(=O)c1ccc(Nc2c(C#N)cncc2-c2ccc(NC(=O)/C=C/CN(C)C)cc2)cc1 | > 5 µM |  | > 10 µM | > 10 µM |
| CCOc1cc(N)c(C(=O)Nc2ccc(OCc3cccc(F)c3)c(Cl)c2)cc1NC(=O)/C=C/CN(C)C | 1.5 µM |  | 5.5 µM | 6 µM |
| CN1CCN(Cc2ccc(C(=O)Nc3ccc(-c4cncc(C#N)c4Nc4ccc(F)c(Cl)c4)cc3)cc2)CC1 | 3 µM |  | > 10 µM | 5 µM |
| CN(C)C/C=C/C(=O)Nc1ccc(-c2cncc(C#N)c2Nc2ccc(F)c(Cl)c2)cc1 | 3.5 µM |  | > 10 µM | 6 µM |
| CCOc1cc(N)c(C(=O)Nc2ccc(F)c(Cl)c2)cc1NC(=O)/C=C/CN(C)C | 4.5 µM |  | > 10 µM | > 10 µM |
| Cc1ncc(C#N)c(Oc2ccc(OCc3ccccn3)c(Cl)c2)c1C#Cc1ccc(CNCCS(C)(=O)=O)o1 | > 5 µM |  |  |  |
| Cc1ncc(C#N)c(Nc2ccc(OCc3ccccn3)c(Cl)c2)c1/C=C/c1ccc(CNCCS(C)(=O)=O)o1 | > 5 µM | > 10 µM |  |  |
| CCOc1cc([N+](=O)[O-])c(C(=O)Nc2ccc(OCc3ccccn3)c(Cl)c2)cc1NC(=O)c1ccc(CN2CCN(C)CC2)cc1 |  |  | 3.5 µM | 5 µM |
| Cc1ncnc(Nc2ccc(OCc3cccc(F)c3)c(Cl)c2)c1/C=C/c1cccc(NC(=O)/C=C/CN(C)C)c1 | > 5 µM | > 10 µM |  |  |
| CCOc1cc(N)c(C(=O)Nc2ccc(OCc3cccc(F)c3)c(Cl)c2)cc1NC(=O)c1ccc(CN2CCN(C)CC2)cc1 | 5 µM |  | 6 µM | 7 µM |
| CCOc1ccc(C(=O)Nc2nccc(-c3cccnc3)n2)cc1NC(=O)/C=C/CN(C)C | 6 µM |  | > 10 µM | > 10 µM |
| CCOc1cc([N+](=O)[O-])c(C(=O)Nc2ccc(OCc3cccc(F)c3)c(Cl)c2)cc1NC(=O)c1ccc(CN2CCN(C)CC2)cc1 | 5.5 µM |  | 6 µM | 4.5 µM |

Continued, in another order:

| IC50 [1] | IC50 [2] | Compound | IC50 (A549) | IC50 (HL-60) |
| --- | --- | --- | --- | --- |
| 0.6 µM |  | Cc1ccc(NC(=O)c2ccc(CN3CCN(C)CC3)cc2)cc1C(=O)Nc1ccc(OCc2cccc(F)c2)c(Cl)c1 | 5.5 µM | 6 µM |
| 0.66 µM |  | CN(C)C/C=C/C(=O)Nc1ccc(-c2cncc(C#N)c2Nc2ccc(OCc3cccc(F)c3)c(Cl)c2)cc1 | 7 µM | > 10 µM |
| 0.45 µM |  | Cc1ccc(NC(=O)/C=C/CN(C)C)cc1C(=O)Nc1ccc(OCc2cccc(F)c2)c(Cl)c1 | 7 µM | 5.5 µM |
| 1.5 µM |  | Cc1ncc(C#N)c(Nc2ccc(OCc3ccccn3)c(Cl)c2)c1C#Cc1ccc(CNCCS(C)(=O)=O)o1 |  |  |
| 0.8 µM |  | CCOc1cc(N)c(C(=O)Nc2ccc(OCc3ccccn3)c(Cl)c2)cc1NC(=O)/C=C/CN(C)C | > 10 µM | > 10 µM |
| 0.045 µM | > 10 µM | Cc1ncnc(Nc2ccc(OCc3cccc(F)c3)c(Cl)c2)c1C#Cc1ccc(CNCCS(C)(=O)=O)o1 |  |  |
| 1 µM |  | CCOc1cc(N)c(C(=O)Nc2ccc(OCc3ccccn3)c(Cl)c2)cc1NC(=O)c1ccc(CN2CCN(C)CC2)cc1 | 6 µM | 8 µM |
| 1.2 µM |  | CCOc1ccc(C(=O)Nc2ccc(OCc3ccccn3)c(Cl)c2)cc1NC(=O)/C=C/CN(C)C | > 10 µM | > 10 µM |
| 0.8 µM |  | CCOc1cc(N)c(C(=O)Nc2ccc(F)c(Cl)c2)cc1NC(=O)c1ccc(CN2CCN(C)CC2)cc1 | > 10 µM | > 10 µM |
| 0.85 µM |  | CCOc1cc([N+](=O)[O-])c(C(=O)Nc2ccc(OCc3ccccn3)c(Cl)c2)cc1NC(=O)/C=C/CN(C)C | 2.5 µM | 4 µM |
| 0.46 µM | > 10 µM | Cc1ncnc(Nc2ccc(OCc3cccc(F)c3)c(Cl)c2)c1/C=C/c1ccc(CNCCS(C)(=O)=O)o1 |  |  |
